Assay results from ChEMBL document CHEMBL2311519, “Identification and characterization of new DNA G-quadruplex binders selected by a combination of ligand and structure-based virtual screening approaches” (J Med Chem, 2013).
Blank lines part the entries; values can stand above or below the molecule they belong to. Calls of active or inactive are those of the source. No cut-off for these calls is given here.

What was measured:
[1] = Stability of the compound assessed as retention time after 100 mins of UV irradiation; type: physicochemical
How it was run: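 Ligand (30 μM) in 10 mM Tris-HCl, 50 mM KCl, pH 7.5 was irradiated at 308 nm (0.022 J/min) at 25 °C for increasing times. Samples ran on C18 HPLC at 0.02 mL/min with a water/acetonitrile gradient (0.1% formic acid) of 4–80% over 20 min. Detection was positive-mode ESI-MS (4.5 kV, m/z 100–2500).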

Homo sapiens [2] = species on record: Homo sapiens; experiment: Binding affinity to G-quadruplex folded telomeric sequence Tel22 DNA (unknown origin) assessed as DNA stabilization measured 25 mins post UV irradiation by circular dichroism spectral analysis
DNA = experiment: Binding affinity to calf thymus DNA assessed as DNA stabilization at 8 uM by circular dichroism spectral analysis; settings: Bos taurus
Homo sapiens [3] = species on record: Homo sapiens; experiment: Binding affinity to G-quadruplex folded telomeric sequence Tel22 DNA (unknown origin) assessed as DNA stabilization at 8 uM by circular dichroism spectral analysis relative to control
Homo sapiens [4] = species on record: Homo sapiens; experiment: Stabilization of single-stranded DNA 5'-GGATGTGAGTGTGAGTGTGAGG-3' (unknown origin) assessed as DNA modifications at 20 to 50 uM measured 20 mins post UV irradiation by PAGE analysis
How it was run: (§1)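 Tel22 or single-stranded 22-mer 5′-32P end-labelled with T4 kinase; 1 μM DNA in 10 mM Tris, 50 mM KCl, pH 7.5 with increasing ligand, irradiated at 308 nm for variable time (or ligand pre-irradiated 30 min, or non-irradiated); products run on 20% polyacrylamide/7 M urea in 1× TBE, quantified by phosphorimaging.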

Homo sapiens [5] = species on record: Homo sapiens; experiment: Binding affinity to 18 bp double-stranded DNA (unknown origin) assessed as DNA stabilization by fluorescence melting assay
How it was run: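 Fluorescence melting in a real-time PCR cycler (excitation 488 nm, emission 520 nm). The HTS target carried 5′-Dabcyl and 3′-fluorescein; the 18 bp duplex was also a target. Mixtures held 0.25 μM DNA plus ligand in 10 mM LiOH, 50 mM KCl, pH 7.4 (H3PO4). Samples were denatured at 95 °C for 5 min, cooled to 30 °C at 0.5 °C/min, then heated to 90 °C and recooled at 0.2 °C/min. Tm came from the first derivative, ≥3 repeats.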

Homo sapiens [6] = species on record: Homo sapiens; experiment: Stabilization of double-stranded DNA (unknown origin) assessed as DNA modifications at 20 to 50 uM measured 20 mins post UV irradiation by PAGE analysis
Homo sapiens [7] = species on record: Homo sapiens; experiment: Stabilization of G-quadruplex folded telomeric sequence Tel22 DNA (unknown origin) assessed as DNA modifications at 20 to 50 uM measured 20 mins post UV irradiation by PAGE analysis; how it was run: as §1
[8] = Stability of the compound assessed as retention time after 3 mins of UV irradiation; type: physicochemical; settings: 0.05 h
How it was run: (§2)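 30 μM ligand in 10 mM Tris-HCl, 50 mM KCl, pH 7.5 irradiated at 308 nm (0.022 J/min), 25 °C, for increasing times; analysed by LC on C18 (water/acetonitrile 4–80% gradient with 0.1% formic acid over 20 min, 0.02 mL/min) with positive-mode ESI-MS, m/z 100–2500.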

Homo sapiens [9] = species on record: Homo sapiens; experiment: Binding affinity to G-quadruplex folded telomeric sequence Tel22 DNA (unknown origin) assessed as DNA stabilization at 8 uM by circular dichroism spectral analysis
[10] = Stability of the compound assessed as retention time after 25 mins of UV irradiation; type: physicochemical; how it was run: as §2
[11] = Stability of the compound assessed as retention time; type: physicochemical; how it was run: as §2
Homo sapiens [12] = species on record: Homo sapiens; experiment: Binding affinity to human telomeric sequence 5'-AGGGTTAGGGTTAGGGTTAGGGT-3' assessed as change in melting temperature at 10 uM by fluorescence melting assay
Homo sapiens [13] = species on record: Homo sapiens; experiment: Binding affinity to human telomeric sequence 5'-AGGGTTAGGGTTAGGGTTAGGGT-3' assessed as thermal stability by fluorescence melting assay relative to control
How it was run: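 Fluorescence melting on a LightCycler (ex 488, em 520 nm); 0.25 μM 5′-Dabcyl/3′-fluorescein HTS oligo in 10 mM LiOH, 50 mM KCl, pH 7.4 (H3PO4); ligand 0.5–10 μM; denatured 95 °C 5 min, cooled to 30 °C, melted 0.2 °C/min to 90 °C; Tm from first derivative; ≥3 repeats.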

Structure (SMILES): CN(C)c1ccc(Nc2c3ccc(NC(=O)CCN4CCCC4)cc3nc3cc(NC(=O)CCN4CCCC4)ccc23)cc1
deltaTm (Homo sapiens [12]): 32 °C

Structure (SMILES): Cc1c(CC(=O)N2CCN(C)CC2)c(=O)oc2cc3occ(-c4ccc(Cl)cc4)c3cc12
Activity (Homo sapiens [2]): inactive | Activity (DNA): inactive | Activity (Homo sapiens [3]): inactive | Activity (Homo sapiens [4]): Active | Activity (Homo sapiens [5]): inactive | Activity (Homo sapiens [6]): Active | Activity (Homo sapiens [7]): Active | Retention_time [8]: 16.1 min | Activity (Homo sapiens [9]): inactive | Retention_time [10]: 16.1 min | Activity (Homo sapiens [13]): inactive | Retention_time [11]: 17.2 min

Structure (SMILES): COc1ccc(-c2coc3cc4oc(=O)c(CC(=O)N5CCN(CCO)CC5)c(C)c4cc23)cc1
Activity (Homo sapiens [5]): inactive

Other lines, results leading:

Retention_time [1]: 16.6 min | Activity (Homo sapiens [2]): inactive | Activity (DNA): inactive | Activity (Homo sapiens [3]): inactive | Activity (Homo sapiens [4]): Active | Activity (Homo sapiens [5]): inactive | Activity (Homo sapiens [6]): Active | Activity (Homo sapiens [7]): Active | Retention_time [8]: 16.6 min | Activity (Homo sapiens [9]): inactive | Retention_time [10]: 16.6 min | Retention_time [11]: 17 min
Structure (SMILES): Cc1c(CC(=O)N(C)C2CCN(C)CC2)c(=O)oc2c(C)c3occ(-c4ccccc4)c3cc12

Activity (Homo sapiens [5]): inactive
Structure (SMILES): Cc1c(CCC(=O)N2CCN(C)CC2)c(=O)oc2cc3occ(-c4ccccc4)c3cc12

Activity (Homo sapiens [5]): inactive
Structure (SMILES): Cc1c(CCC(=O)NCCCn2ccnc2)c(=O)oc2cc3occ(-c4ccc(F)cc4)c3cc12

deltaTm (Homo sapiens [12]): 30 °C
Structure (SMILES): Cc1cc2c3c([n+](C)c4ccc(F)cc4c3c1)-c1cc(F)ccc1N2C
